Measured values published in ChEMBL document CHEMBL4346761, “Microwave-Assisted Organic Synthesis, structure-activity relationship, kinetics and molecular docking studies of non-cytotoxic benzamide derivatives as selective butyrylcholinesterase inhibitors” (Bioorg Med Chem, 2019).
Activity calls are given as the source filed them. The calls are words filed in the database; no cut-off is given here.

Tests used:
Cholinesterase [1] = molecular target: T1, Cholinesterase (Equus caballus, UniProt P81908); assay: (§1) Inhibition of equine serum BChE using […] chloride as substrate preincubated for 15 mins followed by substrate addition and measured after 15 mins under dark condition by Ellman's method
Method in brief: (§2)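 Modified Ellman assay. Equine serum BChE (51.732 mU) was preincubated 15 min at 25 °C with test compound (dissolved in methanol) in 100 mM sodium phosphate buffer, pH 8.0. Butyrylthiocholine chloride (0.5 mM) was added for 15 min in the dark, then DTNB (0.5 mM) was added. Absorbance was read at 412 nm and mean IC50 values were derived.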

[2] = molecular target: Acetylcholinesterase (Electrophorus electricus) (UniProt O42275); assay: Inhibition of electric eel AChE using acetylthiocholine iodide as substrate preincubated for 15 mins followed by substrate addition and measured after 15 mins under dark condition by Ellman's method
Method in brief: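 Modified Ellman assay. Electric eel AChE (0.002 mU) was preincubated 15 min at 25 °C with test compound (dissolved in methanol) in 100 mM sodium phosphate buffer, pH 8.0. Acetylthiocholine iodide (0.5 mM) and DTNB were added. After 15 min in the dark, absorbance was read at 412 nm.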

NIH3T3 [3] = assay: Cytotoxicity against mouse 3T3 cells at 1 to 30 uM measured after 48 hrs by MTT assay relative to control; type: cell-based; settings: nih3t3, 48 h
Method in brief: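 MTT colorimetric read-out. Cells seeded at 3x10^5 in 100 µL medium and left 24 h to attach. Medium then replaced with fresh medium plus test compound (1 to 30 µM). Incubated 48 h at 37 °C, 5% CO2, 90% humidity. MTT added, 4 h incubation. Formazan dissolved in DMSO, absorbance read at 540 nm. IC50 values calculated.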

[4] = molecular target: Cholinesterase (Equus caballus) (UniProt P81908); assay: Inhibition of equine serum BChE using […] chloride as substrate preincubated for 15 mins followed by substrate addition and measured after 15 mins under dark condition by Ellman's method relative to control; parameters: concentration or dose not given beside the values; method in brief: as §2
Cholinesterase [5] = molecular target: T1, Cholinesterase; assay: Uncompetitive inhibition of equine serum BChE using varying levels of […] chloride as substrate by Lineweaver-Burk plot analysis
Cholinesterase [6] = molecular target: T1, Cholinesterase; assay: Mixed inhibition of equine serum BChE using varying levels of […] chloride as substrate by Lineweaver-Burk plot analysis
Method in brief: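 Kinetics for BChE in the Ellman format with varied substrate. Inhibition mode was assigned from Lineweaver-Burk plots, secondary replots (slope vs inhibitor concentration) and Dixon plots. Apparent Km and Vmax were determined.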

[7] = molecular target: Cholinesterase (Equus caballus) (UniProt P81908); assay: Potency index, ratio of donepezil IC50 to test compound IC50 for equine serum BChE
[8] = molecular target: Cholinesterase (Equus caballus) (UniProt P81908); assay: as §1; method in brief: as §2
NIH3T3 [9] = assay: Cytotoxicity against mouse 3T3 cells measured after 48 hrs by MTT assay relative to control; type: cell-based; settings: nih3t3, 48 h
Method in brief: (§3)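 Cells seeded at 3x10^5 per well in medium and allowed to attach. After 24 h the medium was replaced with fresh medium plus test compound (1 to 30 µM). Plates were held 48 h at 37 °C, 5% CO2, 90% humidity. MTT was added for 4 h, formazan dissolved in DMSO, and absorbance read at 540 nm. IC50 values were calculated.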

NIH3T3 [10] = assay: Cytotoxicity against mouse 3T3 cells measured after 48 hrs by MTT assay; type: cell-based; settings: NIH3T3, 48 h; method in brief: as §3

Sequence of Cholinesterase (Equus caballus) (P81908 whole entry): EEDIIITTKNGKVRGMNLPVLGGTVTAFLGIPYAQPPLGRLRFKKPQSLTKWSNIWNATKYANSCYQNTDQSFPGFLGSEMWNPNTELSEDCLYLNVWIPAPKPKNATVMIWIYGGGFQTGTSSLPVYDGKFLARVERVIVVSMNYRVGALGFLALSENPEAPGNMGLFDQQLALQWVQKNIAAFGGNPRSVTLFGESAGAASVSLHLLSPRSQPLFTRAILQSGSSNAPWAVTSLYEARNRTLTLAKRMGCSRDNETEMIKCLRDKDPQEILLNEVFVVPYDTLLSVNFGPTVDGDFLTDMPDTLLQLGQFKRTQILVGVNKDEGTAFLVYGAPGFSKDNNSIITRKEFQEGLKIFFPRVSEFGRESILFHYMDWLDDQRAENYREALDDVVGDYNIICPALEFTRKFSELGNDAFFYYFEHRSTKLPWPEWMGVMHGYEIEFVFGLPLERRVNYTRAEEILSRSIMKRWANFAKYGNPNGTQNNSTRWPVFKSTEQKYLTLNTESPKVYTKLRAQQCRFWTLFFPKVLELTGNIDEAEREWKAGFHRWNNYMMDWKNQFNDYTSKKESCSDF
T1 sequence (P81908 whole entry): as above
Sequence of Acetylcholinesterase (Electrophorus electricus) (O42275 24-633 limits assumed): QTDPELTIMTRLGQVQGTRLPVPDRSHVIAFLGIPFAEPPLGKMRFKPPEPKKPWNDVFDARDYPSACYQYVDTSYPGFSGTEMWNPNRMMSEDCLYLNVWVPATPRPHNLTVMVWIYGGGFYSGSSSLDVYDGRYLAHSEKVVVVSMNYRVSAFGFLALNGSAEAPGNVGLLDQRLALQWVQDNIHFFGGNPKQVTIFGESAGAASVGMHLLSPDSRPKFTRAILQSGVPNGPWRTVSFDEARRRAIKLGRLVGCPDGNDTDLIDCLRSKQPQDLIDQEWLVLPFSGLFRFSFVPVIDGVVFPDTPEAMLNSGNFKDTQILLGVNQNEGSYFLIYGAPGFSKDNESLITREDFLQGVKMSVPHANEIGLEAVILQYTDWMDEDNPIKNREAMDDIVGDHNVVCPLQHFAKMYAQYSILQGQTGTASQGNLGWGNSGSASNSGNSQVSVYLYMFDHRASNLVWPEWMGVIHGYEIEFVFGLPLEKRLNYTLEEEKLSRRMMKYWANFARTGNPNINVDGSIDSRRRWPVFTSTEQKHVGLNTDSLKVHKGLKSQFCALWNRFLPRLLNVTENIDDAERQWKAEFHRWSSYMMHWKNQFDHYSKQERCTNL

SMILES	IC50 (Cholinesterase [1]) [µM]	inhibition [2]	Activity (NIH3T3 [3]) [%]	inhibition [4] [%]	Ki (Cholinesterase [5]) [µM]	Ki (Cholinesterase [6]) [µM]	Ratio IC50 [7]	inhibition [8]	Activity (NIH3T3 [9]) [%]	IC50 (NIH3T3 [10]) [µM]
CCOc1ccccc1C(=O)Nc1c(Cl)cccc1Cl	6	inactive	15	112						
COc1cc(C(=O)Nc2c(Cl)cccc2Cl)cc(OC)c1OC	20.8	inactive	48	69.2	23.5					
COc1cccc(C(=O)Nc2c(Cl)cccc2Cl)c1	5.5	inactive	14.8	95.2		13				
O=C(Nc1c(Cl)cccc1Cl)c1ccccc1	1.3	inactive	33	100		4.4	10			
O=C(Nc1c(Cl)cccc1Cl)c1cccc([N+](=O)[O-])c1		inactive	41					inactive		
Cc1ccc(C(=O)Nc2c(Cl)cccc2Cl)cc1[N+](=O)[O-]	165	inactive	40	69.1						
O=C(Nc1c(Cl)cccc1Cl)c1ccc(F)cc1	16.1	inactive	29	86.5		9.9				
C[C@@H]1C[C@@H]([C@H](O)CC2CC(=O)NC(=O)C2)C(=O)[C@@H](C)C1 [CYCLOHEXIMIDE]									95	0.8
COc1ccc(C(=O)Nc2c(Cl)cccc2Cl)cc1	11.3	inactive	32	90.7		18				
O=C(Nc1c(Cl)cccc1Cl)c1ccc(F)cc1F	18.7	inactive	34	80.7	27.6					
O=C(Nc1c(Cl)cccc1Cl)c1c(F)cccc1F	12.6	inactive	34	70.6	5.6					
O=C(Nc1c(Cl)cccc1Cl)c1ccccc1Br	1.1	inactive	41	88	2.4					
O=C(Nc1c(Cl)cccc1Cl)c1ccc(Br)cc1	0.8	inactive	49	84		2.6				
